Screening data deposited in PubChem by several laboratories.
Beta2AR agonist: human beta-2 adrenergic receptor agonism by FAP; Am2.2-beta2AR cells, FAP receptor internalization, flow cytometry; P07550; 0.43% of 340,000 active; AID 504454; response, % (no concentration beside the values);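 active = response above a set limit, near 3 SD of response in nonfluorescent compounds, cut at about 42% in these data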
HTR2A ag: activates the mouse 5-HT2A serotonin receptor; P35363; CHO-K1 mHTR2A beta-arrestin complementation, luminescence; percent of 30 µM serotonin response; activation, % at 7.6 µM; 0.66% of 360,000 active;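 active = activation above a run cutoff, the mean activation of all tested compounds plus 3 SD, cut at about 14% in these data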;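 also: 0% = plate median of compound wells and 100% = 30 µM serotonin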
TAAR1 ag: agonists of human TAAR1; Q96RJ0; CHO RD-HGA16 TAAR1, Fluo-8 calcium fluorescence; vehicle wells 0%, saturating PEA agonist 100%; activation, % at 3 µM; 0.99% of 360,000 active;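 active = activation above the mean activation of all test compounds in the run plus 3 SD, cut at about 38% in these data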
Target sequence (Q96RJ0 whole entry, looked up): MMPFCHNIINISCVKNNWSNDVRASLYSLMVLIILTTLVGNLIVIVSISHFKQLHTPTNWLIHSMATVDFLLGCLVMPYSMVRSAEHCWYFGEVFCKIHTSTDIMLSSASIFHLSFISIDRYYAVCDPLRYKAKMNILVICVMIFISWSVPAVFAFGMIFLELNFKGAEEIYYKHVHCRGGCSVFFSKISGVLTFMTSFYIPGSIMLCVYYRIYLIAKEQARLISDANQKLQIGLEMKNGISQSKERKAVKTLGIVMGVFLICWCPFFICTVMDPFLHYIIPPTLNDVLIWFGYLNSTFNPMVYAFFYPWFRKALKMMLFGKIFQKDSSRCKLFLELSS
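Repeats: no replicates (n 1) | Material: CHO-derived RD-HGA16 cells with stable Gα16 and human TAAR1 | Technique: Kinetic Fluo-8 calcium fluorescence | Schedule: 17-24 h seeding, 75 min 37 °C dye, 30 min RT | Evaluation: % activation from peak over basal fluorescence ratio, DMSO-to-PEA scaled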
TAAR1 antagonist: human TAAR1 antagonism. AID 624466. 1.5% of 360,000 active. Q96RJ0. CHO RD-HGA16 TAAR1, Fluo-8 calcium fluorescence, antagonist. inhibition, % at 3 µM;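 active = inhibition above a per-plate cutoff, the mean inhibition of test compounds on that plate plus 3 SD, cut at about 49% in these data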;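 also: 0% = DMSO plus EC80 beta-PEA response and 100% = DMSO alone without agonist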
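Material: RD-HGA16 CHO cells with stable hTAAR1 and Gα16; Dosing: single nominal final test compound concentration of 3 µM; Schedule: seeding 17-24 h prior, 75-min 37 °C, 30-min RT dye loading; Detection: kinetic Fluo-8 calcium fluorescence measurement; Measure: % inhibition from peak post-agonist over basal fluorescence ratio; Benchmarks: vehicle and agonist controls.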
MC4R antagonist: human MC4R antagonism in cAMP assay | inhibition, % at 6.5 µM | P32245 | 0.48% of 360,000 active | MC4R-expressing cells, MTII-stimulated cAMP, LANCE TR-FRET | AID 540295;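 active = inhibition above its plate's cutoff, the mean of tested wells on that plate plus 3 SD, cut at about 29% in these data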;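 also: 0% = Melanotan II alone and 100% = Melanotan II plus saturating MCL0020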
Target sequence (P32245 whole entry, looked up): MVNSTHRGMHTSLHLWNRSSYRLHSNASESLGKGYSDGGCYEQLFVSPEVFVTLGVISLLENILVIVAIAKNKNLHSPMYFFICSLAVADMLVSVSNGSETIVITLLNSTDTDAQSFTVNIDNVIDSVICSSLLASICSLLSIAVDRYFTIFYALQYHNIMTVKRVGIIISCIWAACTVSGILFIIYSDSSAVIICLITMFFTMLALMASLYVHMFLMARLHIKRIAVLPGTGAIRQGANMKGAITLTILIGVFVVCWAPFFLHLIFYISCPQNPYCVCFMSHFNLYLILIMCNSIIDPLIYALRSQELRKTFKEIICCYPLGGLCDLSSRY
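Assay system: human MC4R-expressing U2OS cells; reagent: Melanotan II stimulation of cells; dosing: 6.5 µM single dose; timing: compound 30 min, challenge 1 h, detection 1 h; signal: TR-FRET cAMP assay; replicates: one well per compound, no replicates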
MC4R ag barr: activates human MC4R beta-arrestin recruitment | U2OS MC4R beta-arrestin complementation, luminescence; percent of melanotan II response, DMSO zero | 0.98% of 360,000 active | P32245 | activation, % at 8.9 µM;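 active = activation above a per-plate cutoff, the mean activation of sample wells on that plate plus 3 SD, cut at about 8% in these data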
TAAR1 nonsel count: nonselective antagonism, TAAR1 counter-screen | counterscreen cell line, calcium fluorescence, antagonist mode | inhibition, % at 3 µM | 77% of 2,400 active | shares compounds with TAAR1 antagonist; in the data active = inhibition above about 22%;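 also: CHO-Ga16 host cells stimulated with ATP at an EC80 level; 0% = agonist EC80 plus vehicle and 100% = vehicle without agonist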
TAAR1 ant conf: human TAAR1 antagonism, confirmed. shares compounds with TAAR1 antagonist. TAAR1-expressing cells, fluorescence antagonist read-out. 40% of 2,400 active. inhibition, % at 3 µM; in the data active = inhibition above about 49%;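 also: CHO-Ga16 host cells challenged with agonist PEA near its EC80; 0% = agonist at EC80 plus vehicle and 100% = vehicle with no agonist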
Ga16 nonsel ag: nonselective Ga16 agonism, counter-screen; shares compounds with TAAR1 antagonist; Ga16-expressing cells, calcium fluorescence, agonist counterscreen; activation, % at 3 µM; 18% of 2,400 active; AID 651953; in the data active = activation above about 12%;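 also: 0% = vehicle wells and 100% = saturating stimulus response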
TAAR1 ag count: TAAR1 agonism, antagonist counter-screen; shares compounds with TAAR1 antagonist; hTAAR1 cell line, fluorescence activation, agonist mode; activation, % at 3 µM; 2% of 2,400 active; AID 651955; in the data active = activation above about 37%;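 also: CHO cells stably expressing TAAR1 with calcium dye readout; 0% = DMSO vehicle and 100% = full agonist response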
The depositor's hits bear a star. This is a sample that favours compounds with a hit; in the whole collection about 4.3% have one here.

CNC(=O)Nc1ccc(C(=O)N/N=C\C23CC[C@@H](O)CC2(O)CC[C@@H]2[C@@H]3CCC3(C)C(C4=CC(=O)OC4)CCC23O)cc1 (stereo partly specified) was read as Beta2AR agonist -1, HTR2A ag 0, TAAR1 ag 0, TAAR1 antagonist 3, MC4R antagonist 1 and MC4R ag barr -2.
Cc1ccc(OC(=O)N(C)C[C@H]2OCc3cnnn3CCCC(=O)N([C@H](C)CO)C[C@@H]2C)cc1 was read as HTR2A ag 6, TAAR1 ag 1, TAAR1 antagonist -6, MC4R antagonist 2 and MC4R ag barr 0.
Fc1ccc2c(c1)nnn2C1CCN(Cc2ccccc2)CC1 was read as Beta2AR agonist -8, HTR2A ag -10, TAAR1 ag 5, TAAR1 antagonist -2, MC4R antagonist -5 and MC4R ag barr 0.
Screening O=C1NCN(c2ccccc2)C12CCN(C(c1ccccc1)c1nnnn1Cc1ccccc1)CC2 (stereo unspecified) returned HTR2A ag 2, TAAR1 ag 9, TAAR1 antagonist 53*, TAAR1 nonsel count 20, TAAR1 ant conf 30, Ga16 nonsel ag 7 and TAAR1 ag count 3.
`Cc1c(C(=O)N2CCC3(CC2)OCCO3)sc2ncnc(N3CCN(c4ccccn4)CC3)c12` gave Beta2AR agonist 9, HTR2A ag 0, TAAR1 ag 23, TAAR1 antagonist 61*, MC4R antagonist 8, MC4R ag barr -1, TAAR1 nonsel count 28*, TAAR1 ant conf 50*, Ga16 nonsel ag 8 and TAAR1 ag count 7.
`O=c1[nH]c2ccccc2n1C1CCN(C(CCc2ccccc2)c2nnnn2Cc2ccccc2)CC1` (stereo unspecified) gave HTR2A ag 6, TAAR1 ag 16, TAAR1 antagonist 55*, TAAR1 nonsel count 17, TAAR1 ant conf 42, Ga16 nonsel ag 7 and TAAR1 ag count 13.
`c1ccc(-c2nc3ccccc3nc2-c2ccc(CN3CCC(n4nnc5ccccc54)CC3)cc2)cc1` gave TAAR1 ag 1, TAAR1 antagonist 51*, TAAR1 nonsel count 16, TAAR1 ant conf 32, Ga16 nonsel ag 0 and TAAR1 ag count -2.
O=P(Nc1cccnc1)(Oc1ccccc1Cl)Oc1ccccc1Cl was read as Beta2AR agonist 5, HTR2A ag -5, TAAR1 ag 10, TAAR1 antagonist 70*, MC4R antagonist 7, MC4R ag barr -1, TAAR1 nonsel count 32*, TAAR1 ant conf 47, Ga16 nonsel ag 7 and TAAR1 ag count 9.
Cc1ccccc1C(=O)NCCN1CCC2(CC1)C(=O)NCN2c1ccccc1 was read as TAAR1 ag 2 and TAAR1 antagonist -28.
For COc1ccccc1OCCCn1cc(C(=O)c2ccco2)c2ccccc21 the results were Beta2AR agonist -6, HTR2A ag -7, TAAR1 ag 7, TAAR1 antagonist 54*, MC4R antagonist 5, MC4R ag barr 3, TAAR1 nonsel count 27*, TAAR1 ant conf 39, Ga16 nonsel ag 4 and TAAR1 ag count 4.
N/C(=N\[N+](=O)[O-])N1CCN(C(=O)Oc2ccccc2)CC1 was read as Beta2AR agonist -1, HTR2A ag -2, TAAR1 ag 1, TAAR1 antagonist -7, MC4R antagonist -4 and MC4R ag barr -2.
For NC(Cc1ccccc1)c1nc(-c2ccccc2)no1 (stereo unspecified) the results were Beta2AR agonist 0, HTR2A ag 4, TAAR1 ag 1, TAAR1 antagonist -36, MC4R antagonist 7 and MC4R ag barr 0.
For Cc1c(CCN)ccc2c1[nH]c1ccccc12 the results were Beta2AR agonist -5, HTR2A ag -1, TAAR1 ag 26, TAAR1 antagonist -12, MC4R antagonist -3 and MC4R ag barr 0.
For CC(=O)c1ccc2c(c1)C1C(Cl)C(Sc3ccccc3[N+](=O)[O-])CC1C(c1ccccc1[N+](=O)[O-])N2 (stereo unspecified) the results were Beta2AR agonist 20, HTR2A ag 3, TAAR1 ag 9, TAAR1 antagonist 58*, MC4R antagonist 10, MC4R ag barr -1, TAAR1 nonsel count 34*, TAAR1 ant conf 46, Ga16 nonsel ag 7 and TAAR1 ag count 4.
Screening CSCCC(c1nnnn1Cc1ccccc1)N1CCC(n2c(=O)[nH]c3ccccc32)CC1 (stereo unspecified) returned HTR2A ag 9, TAAR1 ag 17, TAAR1 antagonist 70*, TAAR1 nonsel count 22*, TAAR1 ant conf 52*, Ga16 nonsel ag 11 and TAAR1 ag count 29.
Screening N#Cc1ccccc1Cn1cc(C(=O)c2ccccc2F)c2ccccc21 returned Beta2AR agonist 10, HTR2A ag -9, TAAR1 ag 3, TAAR1 antagonist 6, MC4R antagonist 6 and MC4R ag barr -1.
Screening CC12CC[C@H]3[C@@H](CCC4(O)C[C@H](O)CCC34/C=N/NC(=O)c3ccccc3[N+](=O)[O-])C1(O)CCC2C1=CC(=O)OC1 (stereo partly specified) returned Beta2AR agonist 6, HTR2A ag 0, TAAR1 ag 3, TAAR1 antagonist 0, MC4R antagonist -5 and MC4R ag barr 4.
O=C1NCN(c2ccccc2)C12CCN(C(c1ccnc3ccccc13)c1nnnn1-c1ccc3c(c1)OCCO3)CC2 (stereo unspecified) was read as HTR2A ag 1, TAAR1 ag 19, TAAR1 antagonist 59*, TAAR1 nonsel count 29*, TAAR1 ant conf 43, Ga16 nonsel ag 10 and TAAR1 ag count 11.
`CC[C@]12CCN(CC3(O)CC3)C(Cc3ccc(O)cc31)C2(C)C` gave TAAR1 ag 1 and TAAR1 antagonist -10.
For CC12CCC3C(CCCC4CC(=O)CCC43C)C1CCC2O (stereo unspecified) the results were Beta2AR agonist -12, HTR2A ag 2, TAAR1 ag 6, TAAR1 antagonist 2, MC4R antagonist 4 and MC4R ag barr 0.
